In ChEMBL document CHEMBL1806357, “A regioselective synthesis of some new pyrazol-1'-ylpyrazolo[1,5-a]pyrimidines in aqueous medium and their evaluation as antimicrobial agents” (2011):
Converted amounts (≈) assume the structure as drawn.

Experiments:
[1] = system: Bacillus cereus; assay: Antibacterial activity against Bacillus cereus ATCC 11778 at 4 ug/ml after 24 hrs by agar-well diffusion technique; type: functional, organism-based
How it was run: (§1)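 Agar-well diffusion. Bacteria were kept at 5–8 °C on Brain Heart Infusion agar. Inocula came from 24 h cultures adjusted to 0.5 McFarland (1 × 10^6 CFU/ml). 100 µl was seeded into 20 ml molten Mueller Hinton agar. 6 mm wells received 100 µl of sample, with gentamicin standard at 4 µg/ml and DMSO as negative control. Plates ran 24 h at 37 ± 1 °C; inhibition zone diameter in mm.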

[2] = system: Escherichia coli; assay: Antibacterial activity against Escherichia coli ATCC 8739 after 24 hrs by broth microdilution method; type: functional
[3] = system: Staphylococcus aureus; assay: Antibacterial activity against Staphylococcus aureus ATCC 9144 after 24 hrs by broth microdilution method; type: functional
[4] = system: Staphylococcus aureus; assay: Antibacterial activity against Staphylococcus aureus ATCC 9144 at 4 ug/ml after 24 hrs by agar-well diffusion technique; type: functional, organism-based; how it was run: as §1
[5] = system: Bacillus cereus; assay: Antibacterial activity against Bacillus cereus ATCC 11778 after 24 hrs by broth microdilution method; type: functional
[6] = system: Pseudomonas aeruginosa; assay: Antibacterial activity against Pseudomonas aeruginosa ATCC 25668 at 4 ug/ml after 24 hrs by agar-well diffusion technique; type: functional, organism-based; how it was run: as §1
[7] = system: Pseudomonas aeruginosa; assay: Antibacterial activity against Pseudomonas aeruginosa ATCC 25668 after 24 hrs by broth microdilution method; type: functional
[8] = system: Escherichia coli; assay: Antibacterial activity against Escherichia coli ATCC 8739 at 4 ug/ml after 24 hrs by agar-well diffusion technique; type: functional, organism-based; how it was run: as §1
[9] = system: Helminthosporium; assay: Antifungal activity against Helminthosporium sp. at 200 ug/ml after 7 days by poisoned food technique relative to control; type: functional
How it was run: (§2)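 Poisoned food technique with soil-isolated fungi on PDA. Compound from a 1 mg/ml DMSO stock was added to molten agar at 40 ± 2 °C to give 10, 50, 100 or 200 µg/ml. A 6 mm mycelial disc from a 6-day culture was placed centrally, and plates were held at 28 ± 1 °C. Radial growth was measured after 7 days, and % inhibition was calculated against PDA/DMSO control, in triplicate.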

[10] = system: Fusarium oxysporum; assay: Antifungal activity against Fusarium oxysporum at 100 ug/ml after 7 days by poisoned food technique relative to control; type: functional; how it was run: as §2
[11] = system: Helminthosporium; assay: Antifungal activity against Helminthosporium sp. at 50 ug/ml after 7 days by poisoned food technique relative to control; type: functional; how it was run: as §2
[12] = system: Alternaria alternata; assay: Antifungal activity against Alternaria alternata at 200 ug/ml after 7 days by poisoned food technique relative to control; type: functional; how it was run: as §2
[13] = system: Aspergillus terreus; assay: Antifungal activity against Aspergillus terreus at 50 ug/ml after 7 days by poisoned food technique relative to control; type: functional; how it was run: as §2
[14] = system: Staphylococcus aureus; assay: Antibacterial activity against Staphylococcus aureus ATCC 9144 at 2 mg/ml after 24 hrs by agar-well diffusion technique; type: functional; settings: ATCC 9144, 24 h, read-out: DIZ
How it was run: (§3)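 Agar-well diffusion used MHA seeded with 24 h cultures at 0.5 McFarland (1 × 10^6 CFU/ml). 100 µl of compound (2 mg/ml in DMSO, filter-sterilized) went into each 6 mm well. Plates were incubated upright at 37 ± 1 °C for 24 h, and the inhibition zone diameter was measured in mm. DMSO was the negative control. Values are the mean of three replicates.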

[15] = system: Fusarium oxysporum; assay: Antifungal activity against Fusarium oxysporum at 200 ug/ml after 7 days by poisoned food technique relative to control; type: functional; how it was run: as §2
[16] = system: Helminthosporium; assay: Antifungal activity against Helminthosporium sp. at 10 ug/ml after 7 days by poisoned food technique relative to control; type: functional; how it was run: as §2
[17] = system: Alternaria alternata; assay: Antifungal activity against Alternaria alternata at 50 ug/ml after 7 days by poisoned food technique relative to control; type: functional; how it was run: as §2
[18] = system: Pseudomonas aeruginosa; assay: Antibacterial activity against Pseudomonas aeruginosa ATCC 25668 at 2 mg/ml after 24 hrs by agar-well diffusion technique; type: functional; settings: ATCC 25668, 24 h, read-out: DIZ; how it was run: as §3
[19] = system: Fusarium oxysporum; assay: Antifungal activity against Fusarium oxysporum at 10 ug/ml after 7 days by poisoned food technique relative to control; type: functional; how it was run: as §2
[20] = system: Helminthosporium; assay: Antifungal activity against Helminthosporium sp. at 100 ug/ml after 7 days by poisoned food technique relative to control; type: functional; how it was run: as §2
[21] = system: Aspergillus terreus; assay: Antifungal activity against Aspergillus terreus at 100 ug/ml after 7 days by poisoned food technique relative to control; type: functional; how it was run: as §2
[22] = system: Aspergillus terreus; assay: Antifungal activity against Aspergillus terreus at 200 ug/ml after 7 days by poisoned food technique relative to control; type: functional; how it was run: as §2
[23] = system: Bacillus cereus; assay: Antibacterial activity against Bacillus cereus ATCC 11778 at 2 mg/ml after 24 hrs by agar-well diffusion technique; type: functional; settings: ATCC 11778, 24 h, read-out: DIZ; how it was run: as §3
[24] = system: Aspergillus terreus; assay: Antifungal activity against Aspergillus terreus at 10 ug/ml after 7 days by poisoned food technique relative to control; type: functional; how it was run: as §2
[25] = system: Alternaria alternata; assay: Antifungal activity against Alternaria alternata at 100 ug/ml after 7 days by poisoned food technique relative to control; type: functional; how it was run: as §2
[26] = system: Alternaria alternata; assay: Antifungal activity against Alternaria alternata at 10 ug/ml after 7 days by poisoned food technique relative to control; type: functional; how it was run: as §2
[27] = system: Escherichia coli; assay: Antibacterial activity against Escherichia coli ATCC 8739 at 2 mg/ml after 24 hrs by agar-well diffusion technique; type: functional; settings: ATCC 8739, 24 h, read-out: DIZ; how it was run: as §3
[28] = system: Fusarium oxysporum; assay: Antifungal activity against Fusarium oxysporum at 50 ug/ml after 7 days by poisoned food technique relative to control; type: functional; how it was run: as §2
[29] = system: Staphylococcus aureus; assay: Antibacterial activity against Staphylococcus aureus ATCC 9144 at 1 mg/ml after 24 hrs by agar-well diffusion technique; type: functional; settings: ATCC 9144, 24 h, read-out: DIZ
[30] = system: Bacillus cereus; assay: Antibacterial activity against Bacillus cereus ATCC 11778 at 1 mg/ml after 24 hrs by agar-well diffusion technique; type: functional; settings: ATCC 11778, 24 h, read-out: DIZ
[31] = system: Pseudomonas aeruginosa; assay: Antibacterial activity against Pseudomonas aeruginosa ATCC 25668 at 1 mg/ml after 24 hrs by agar-well diffusion technique; type: functional; settings: ATCC 25668, 24 h, read-out: DIZ
[32] = system: Escherichia coli; assay: Antibacterial activity against Escherichia coli ATCC 8739 at 1 mg/ml after 24 hrs by agar-well diffusion technique; type: functional; settings: ATCC 8739, 24 h, read-out: DIZ
[33] = system: Helminthosporium; assay: Antifungal activity against Helminthosporium sp. at 10 ug/ml after 7 days by poisoned food technique relative to 10 ug/ml mancozeb; type: functional
[34] = system: Alternaria alternata; assay: Antifungal activity against Alternaria alternata at 10 ug/ml after 7 days by poisoned food technique relative to 10 ug/ml mancozeb; type: functional
[35] = system: Fusarium oxysporum; assay: Antifungal activity against Fusarium oxysporum at 10 ug/ml after 7 days by poisoned food technique relative to 10 ug/ml mancozeb; type: functional

Compound | Activity [9] | MIC ([2]; ATCC 8739, 24 h) | Activity [10] | Activity [11] | Activity [12] | Activity [13] | zone of inhibition at 2000 µg/mL [14] | Activity [15] | Activity [16] | Activity [17] | MIC ([3]; ATCC 9144, 24 h) | zone of inhibition at 2000 µg/mL [18] | Activity [19] | Activity [20] | Activity [21] | MIC ([5]; ATCC 11778, 24 h) | Activity [22] | zone of inhibition at 2000 µg/mL [23] | MIC ([7]; ATCC 25668, 24 h) | zone of inhibition at 2000 µg/mL [27] | also measured
GENTAMICIN |  |  |  |  |  |  |  |  |  |  |  |  |  |  |  |  |  |  |  |  | inhibition zone (IZ) [1]: 14 mm; MIC [2]: 4 µg/mL; MIC [3]: 2 µg/mL; inhibition zone (IZ) [4]: 14 mm; MIC [5]: 4 µg/mL; inhibition zone (IZ) [6]: 12 mm; MIC [7]: 2 µg/mL; inhibition zone (IZ) [8]: 24 mm
Cc1cc(-c2ccccc2)n2nc(-n3nc(C)cc3-c3ccccc3)cc2n1 | 0% | 200 µg/mL (≈ 547 µM) | 3.65% | 0% | 20.7% | 13.5% | 8 mm | 2.4% | 0% | 20.7% | 200 µg/mL (≈ 547 µM) | 7.5 mm | 8.53% | 0% | 19.2% | 200 µg/mL (≈ 547 µM) | 19.7% | 8 mm | > 200 µg/mL | 8 mm | Activity [24]: 7.4%; Activity [25]: 19.5%; Activity [26]: 18.2%; Activity [28]: 6.09%
Cc1cc(-c2ccc(Br)cc2)n2nc(-n3nc(C)cc3-c3ccc(Br)cc3)cc2n1 |  | > 100 µg/mL |  |  |  |  | 8 mm |  |  |  | > 100 µg/mL | 8 mm |  |  |  | > 100 µg/mL |  | 8 mm | > 100 µg/mL | 8 mm | 
CC(=O)NC[C@H]1CN(c2ccc(N3CCOCC3)c(F)c2)C(=O)O1 [LINEZOLID] |  | > 100 µg/mL |  |  |  |  |  |  |  |  |  |  |  |  |  | > 100 µg/mL |  |  | > 100 µg/mL |  | zone of inhibition at 1000 µg/mL [29]: 18 mm; zone of inhibition at 1000 µg/mL [30]: 10 mm; zone of inhibition at 1000 µg/mL [31]: 8.5 mm; zone of inhibition at 1000 µg/mL [32]: 12 mm
Cc1cc(-c2ccc(Cl)cc2)n2nc(-n3nc(C)cc3-c3ccc(Cl)cc3)cc2n1 | 36.6% | 25 µg/mL (≈ 57.6 µM) | 9.8% | 15.5% | 0% | 0% | 9 mm | 16.3% | 11.1% | 0% | 100 µg/mL (≈ 230 µM) | 10 mm | 1.63% | 17.7% | 2.5% | 50 µg/mL (≈ 115 µM) | 12.5% | 13 mm | 100 µg/mL (≈ 230 µM) | 13 mm | Activity [24]: 0%; Activity [25]: 0%; Activity [26]: 0%; Activity [28]: 3.27%
COc1ccc(-c2cc(C)nn2-c2cc3nc(C)cc(-c4ccc(OC)cc4)n3n2)cc1 | 62.2% | > 100 µg/mL | 26.2% | 0% | 11.1% | 6.25% | 8 mm | 20% | 0% | 0% | > 100 µg/mL | 8 mm | 6.55% | 27.7% | 7.5% | > 100 µg/mL | 11.3% | 8 mm | > 100 µg/mL | 8 mm | Activity [24]: 2.5%; Activity [25]: 11.1%; Activity [26]: 0%; Activity [28]: 3.27%
Cc1cc(C)n2nc(-n3nc(C)cc3C)cc2n1 | 79.2% | > 400 µg/mL | 67% | 66.6% | 73.1% | 33.7% | 7 mm | 71.9% | 42.2% | 69.5% | 400 µg/mL (≈ 1660 µM) | 7 mm | 56% | 79.2% | 68.5% | > 400 µg/mL | 73.2% | 7 mm | > 400 µg/mL | 7 mm | fold change (FC) [33]: 3.4; fold change (FC) [34]: 2.6; fold change (FC) [35]: 2; Activity [24]: 9.87%; Activity [25]: 71.6%; Activity [26]: 47.5%; Activity [28]: 67%
Cc1cc(-c2cccs2)n2nc(-n3nc(C)cc3-c3cccs3)cc2n1 |  | 200 µg/mL (≈ 530 µM) |  |  |  |  | 8 mm |  |  |  | 200 µg/mL (≈ 530 µM) | 8 mm |  |  |  | > 200 µg/mL |  | 8 mm | 200 µg/mL (≈ 530 µM) | 8 mm | 
Cc1ccc(-c2cc(C)nn2-c2cc3nc(C)cc(-c4ccc(C)cc4)n3n2)cc1 |  | 50 µg/mL (≈ 127 µM) |  |  |  |  | 8 mm |  |  |  | 100 µg/mL (≈ 254 µM) | 8 mm |  |  |  | 100 µg/mL (≈ 254 µM) |  | 8.5 mm | 100 µg/mL (≈ 254 µM) | 10.5 mm | 
Cc1nn(-c2cc3nc(C)c4c(n3n2)CCC4)c2c1CCC2 |  | > 400 µg/mL |  |  |  |  | 7 mm |  |  |  | 400 µg/mL (≈ 1360 µM) | 7 mm |  |  |  | 400 µg/mL (≈ 1360 µM) |  | 7 mm | > 400 µg/mL | 7 mm | 
